Test results published in ChEMBL document CHEMBL3272275, “Synthesis and antiinflammatory activity of some 1,2,3- and 1,2,4-triazolepropionic acids” (J Med Chem, 1978).

Legend:
Rattus norvegicus [1] = experiment: […] in Freund's adjuvant-induced Lewis rat arthritis model assessed as reduction of uninjected paw volume at 0.2 mmol/kg, po qd administered on day 0 to day 21 of adjuvant challenge measured on day 21 by plethysmometry relative to control; format: organism-based; set-up: scale not given: the % may be the effect or the level left; conditions: in vivo
Procedure, shortened: (§1)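 Male Lewis rats (125-150 g) given an intradermal injection of 0.05 mL of 0.65% Mycobacterium tuberculosis suspension in Freund's adjuvant into the right hind plantar surface on day 0. Negative controls received mineral oil only. Dosing once daily by gavage, groups of six, days 0-21. Injected and uninjected hind-foot volume change over days 0-21 measured plethysmographically. Value is percent reduction relative to controls.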

Rattus norvegicus [2] = experiment: Antiinflammatory activity in Freund's adjuvant-induced Lewis rat arthritis model assessed as reduction of paw volume at 0.2 mmol/kg, po qd administered on day 0 to day 21 of adjuvant challenge measured on day 21 by plethysmometry relative to control; format: functional; set-up: scale not given: the % may be the effect or the level left; procedure, shortened: as §1
Rattus norvegicus [3] = experiment: Antiinflammatory activity against carrageenan/Evans blue dye-induced pleural effusion rat model assessed as reduction in pleural fluid volume at 0.4 mmol/kg, po administered 1 hr prior challenge measured 6 hrs post challenge relative to control; format: functional; set-up: scale not given: the % may be the effect or the level left
Procedure, shortened: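 Oral dosing at 0.4 mmol/kg to groups of six rats, 1 h before intrapleural carrageenan plus Evans blue dye. Rats killed 6 h after the irritants and pleural fluid volume measured. Value is percent reduction in fluid volume relative to untreated controls.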

Rattus norvegicus [4] = experiment: Antiinflammatory activity in Freund's adjuvant-induced Lewis rat arthritis model assessed as reduction of paw volume at 0.2 mmol/kg, po qd administered on day 0 to day 21 of adjuvant challenge measured on day 7 by plethysmometry relative to control; format: functional; set-up: scale not given: the % may be the effect or the level left
Rattus norvegicus [5] = experiment: […] in Freund's adjuvant-induced Lewis rat arthritis model assessed as reduction of uninjected paw volume at 72 mg/kg, po qd administered on day 0 to day 21 of adjuvant challenge measured on day 21 by plethysmometry relative to control; format: organism-based; set-up: dose 72 mg/kg, route oral; scale not given: the % may be the effect or the level left; conditions: in vivo; procedure, shortened: as §1
Rattus norvegicus [6] = experiment: Antiinflammatory activity against carrageenan/Evans blue dye-induced pleural effusion rat model assessed as reduction in pleural fluid volume at 0.83 mmol/kg, po administered 1 hr prior challenge measured 6 hrs post challenge relative to control; format: functional; set-up: scale not given: the % may be the effect or the level left
Rattus norvegicus [7] = experiment: Antiinflammatory activity in Freund's adjuvant-induced Lewis rat arthritis model assessed as reduction of paw volume at 72 mg/kg, po qd administered on day 0 to day 21 of adjuvant challenge measured on day 21 by plethysmometry relative to control; format: functional; set-up: scale not given: the % may be the effect or the level left; procedure, shortened: as §1
Rattus norvegicus [8] = experiment: Antiinflammatory activity in Freund's adjuvant-induced Lewis rat arthritis model assessed as reduction of paw volume at 72 mg/kg, po qd administered on day 0 to day 21 of adjuvant challenge measured on day 7 by plethysmometry relative to control; format: functional; set-up: scale not given: the % may be the effect or the level left
Rattus norvegicus [9] = experiment: Antiinflammatory activity against carrageenan/Evans blue dye-induced pleural effusion rat model assessed as reduction in pleural fluid volume at 0.4 mmol/kg, po administered 1 hr prior challenge measured 6 hrs post challenge relative to phenylbutazone; format: functional

SMILES	Activity (Rattus norvegicus [1]) [%]	Activity (Rattus norvegicus [2]) [%]	Activity (Rattus norvegicus [3]) [%]	Activity (Rattus norvegicus [4]) [%]	Activity (Rattus norvegicus [5]) [%]	Activity (Rattus norvegicus [6]) [%]	Activity (Rattus norvegicus [7]) [%]	Activity (Rattus norvegicus [8]) [%]	fold change (FC) (Rattus norvegicus [9])
O=C(O)Cn1ncc(-c2ccccc2)n1	45	-9	-5	-17					
CC(=O)Oc1ccccc1C(=O)O [ASPIRIN]					-11	29	5	37	
O=C(O)CCn1cnc(-c2cccc(Cl)c2)n1	14	11	1.1	3					
O=C(O)CCc1cnn(-c2cccc(Cl)c2)n1	11	32	33	13					
O=C(O)CCc1cn(-c2cccc(Cl)c2)nn1	21	-4.9	10	10					
O=C(O)CCn1ncc(-c2cc(Cl)cc(Cl)c2)n1	38	33	0	35					
O=C(O)CCc1nc(-c2ccccc2)n[nH]1	30	4.2	-1.7	9.1					
CC(=O)c1nn(CCC(=O)O)nc1-c1ccccc1	-30	-8	2.6	13					
O=C(O)CCn1cc(-c2cccc(Cl)c2)nn1	-8.2	3.5	-1.4	-1.1					
O=C(O)CCc1cn(-c2cccc(F)c2)nn1	-2	-2.4	-4.1	22					
CN(C)c1nn(CCC(=O)[O-])nc1-c1ccccc1.[Na+]			0						
O=C(O)CCn1cc(-c2cccc(F)c2)nn1	1.6	-10	1.7	-9.9					
O=C(O)CCn1cc(-c2cccc(Br)c2)nn1	23	7.2	11	0					
Nc1cccc(-c2cn(CCC(=O)O)nn2)c1	-6.7	14	1.4	2.8					
O=C(O)CCc1ncn(-c2ccccc2)n1	-15	-0.6	12	1.3					
O=C(O)/C=C/c1cnn(-c2cccc(Cl)c2)n1			18						
O=C(O)CCn1cc(-c2ccccc2)nn1	-12	2.2	0	8.9					
CCOc1cccc(-c2cn(CCC(=O)O)nn2)c1	-28	-9	0.6	0.4					
O=C(O)CCc1ncn(-c2cccc(Cl)c2)n1			7.5						
O=C(O)CCn1cnc(-c2cccc(Br)c2)n1	16	0.1	8.9	6.2					
O=C(O)CCc1nc(-c2cccc(Cl)c2)n[nH]1	3	3	2.9	3					
Cl.O=C(O)CCn1ncc(-c2cccnc2)n1			-1.3						
CC(=O)Nc1cccc(-c2cnn(CCC(=O)O)n2)c1	-24	-0.1	-3.2	8.1					
Cc1cccc(-c2ncn(CCC(=O)O)n2)c1	50	7.1	-3.2	-5.1					

SMILES	Activity (Rattus norvegicus [1]) [%]	Activity (Rattus norvegicus [2]) [%]	Activity (Rattus norvegicus [3]) [%]	Activity (Rattus norvegicus [4]) [%]	Activity (Rattus norvegicus [5]) [%]	Activity (Rattus norvegicus [6]) [%]	Activity (Rattus norvegicus [7]) [%]	Activity (Rattus norvegicus [8]) [%]	fold change (FC) (Rattus norvegicus [9])
O=C(O)CCn1nnc(-c2ccccc2)n1									0.9
Cc1nn(CCC(=O)O)nc1-c1ccccc1			17						
O=C(O)CCc1cnn(-c2cccc(Br)c2)n1	39	35	14	14					
O=C(O)/C=C/c1cnn(-c2cccc(Br)c2)n1	16	14	20	12					
O=C(O)CCc1cnn(-c2ccccc2)n1	36	24	28	9.1					
Cc1cccc(-c2cn(CCC(=O)O)nn2)c1	22	-7.8	0	10					
Cc1cccc(-c2ncn(CC(=O)O)n2)c1	-13	-6	3	0.2					
Cc1cccc(-c2cnn(CCC(=O)O)n2)c1	9.6	4.5	-1.3	13					
O=C(O)CCn1cnc(-c2ccccc2)n1	10	8.6	-3.7	4.4					
O=C(O)CCc1ncn(-c2cc(Cl)cc(Cl)c2)n1	71	30	5.2	23					
O=C(O)CCn1cc(-c2cccnc2)nn1	-30	18	5.1	9.3					
Cc1cccc(-c2n[nH]c(CCC(=O)O)n2)c1			-3						
O=C(O)CCn1ncc(-c2cccc(Cl)c2)n1	26	42	19	28					
O=C(O)CCc1nnn(-c2cccc(Br)c2)n1	22	34	21	17					
CC(=O)Nc1cccc(-c2cn(CCC(=O)O)nn2)c1	-19	20	9.9	1.7					
O=C(O)CCn1nncc1-c1ccccc1			5						
O=C(O)CCn1ncc(-c2ccccc2)n1	63	57	42	36					
CCCCC1C(=O)N(c2ccccc2)N(c2ccccc2)C1=O [PHENYLBUTAZONE]	36	39	28	33					
O=C(O)CCc1cn(-c2ccccc2)nn1	-3.2	-1.6	1.6	2.3					
O=C(O)CCc1nc(-c2cccc(Br)c2)n[nH]1	30	-1.2	-9	-13					
O=C(O)CCCn1ncc(-c2ccccc2)n1	1.4	14	13	-1.8					
O=C(O)CCn1nc(-c2ccccc2)c(-c2ccccc2)n1	34	23	26	21					
O=C(O)CCn1ncc(-c2cccc(Br)c2)n1	25	30	29	19					
O=C(O)/C=C/c1cnn(-c2ccccc2)n1	42	20	13	14					
